# High-throughput results: PubChem BioAssay, several laboratories
# TMEM16A inh – blocks the mouse calcium-activated chloride channel TMEM16A | Q8BHY3 | HEK293 TMEM16A/YFP iodide influx fluorescence, ionomycin | normalized B-score (activity score, 25-100; higher = stronger inhibition) at 10 µM | hit rate 1.2% among 310,000 | AID 588511;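 active means ratio plate-corrected score three or more library SD toward inhibition, starting fluorescence score within five deviations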;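 further: score derived from kinetic fluorescence span divided by baseline fluorescence per well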
# MIN6 prolif – inducers of beta-cell replication in MIN6 cells; MIN6 cells proliferation, ATPlite luminescence, 48 h; cells starved in 0.2% serum; 100% = growth in 10% serum; hit rate 0.29% among 330,000; AID 2380; proliferation, % at 10 µM;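 active means compounds whose signal lies at least 3.5 SD above the mean of all wells on their plate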
# m5-HT2A agonist – activates the mouse 5-HT2A serotonin receptor | P35363 | CHO-K1 mHTR2A beta-arrestin complementation, luminescence; percent of 30 µM serotonin response | activation, % at 7.6 µM | hit rate 0.66% among 360,000 | AID 624169;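 active means activation above a run cutoff, the mean activation of all tested compounds plus 3 SD, cut at about 14% in these data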
# MC4R antag cAMP – antagonists of human melanocortin 4 receptor (MC4R); P32245; MC4R-expressing cells, MTII-stimulated cAMP, LANCE TR-FRET; inhibition, % at 6.5 µM; hit rate 0.48% among 360,000;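 active means inhibition above its plate's cutoff, the mean of tested wells on that plate plus 3 SD, cut at about 29% in these data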
# Target sequence (P32245 whole entry, looked up): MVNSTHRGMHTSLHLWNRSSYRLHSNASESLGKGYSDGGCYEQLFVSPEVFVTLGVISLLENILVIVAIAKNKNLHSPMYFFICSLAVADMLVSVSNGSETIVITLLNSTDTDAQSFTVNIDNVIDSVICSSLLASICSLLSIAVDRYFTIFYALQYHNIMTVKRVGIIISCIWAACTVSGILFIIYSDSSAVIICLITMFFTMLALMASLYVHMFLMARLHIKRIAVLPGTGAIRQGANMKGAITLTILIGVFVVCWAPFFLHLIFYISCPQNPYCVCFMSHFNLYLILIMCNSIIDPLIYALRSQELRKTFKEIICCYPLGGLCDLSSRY
#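 System: U2OS cells stably expressing human melanocortin 4 receptor (MC4R). Reagent: Melanotan II challenge after compound preincubation. Doses: 6.5 µM. Times: 30-min compound, 1-h challenge, 1-h detection, room temperature. Measured by: TR-FRET with Eu-cAMP and labeled anti-cAMP, 671 nm. Replicates: singlicate.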
# MC4R barr agon – activates human MC4R beta-arrestin recruitment. U2OS MC4R beta-arrestin complementation, luminescence; percent of melanotan II response, DMSO zero. activation, % at 8.9 µM. P32245. hit rate 0.98% among 360,000;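 active means activation above a per-plate cutoff, the mean activation of sample wells on that plate plus 3 SD, cut at about 8% in these data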
# ANO1 activ – activates or potentiates the mouse TMEM16A chloride channel. Q8BHY3. HEK293 TMEM16A/YFP-H148Q/I152L, iodide quench fluorescence; hits give low values. B-score at 10 µM. hit rate 0.3% among 340,000;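 active means fluorescence-ratio B-score plate-corrected deviation score at least 3 library SD below zero, with starting fluorescence score within 5 deviations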;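 further: channel opened by trigger with iodide after compound preincubation; score built on the fluorescence ratio of max minus min over baseline; more negative score means more quench and so TMEM16A activation or potentiation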
# U2OS cAMP counter – counter-screen for MC4R antagonists: nonselective cAMP signaling inhibitors | AID 602193 | parental U2OS, forskolin cAMP, LANCE TR-FRET | inhibition, % at 6.5 µM | shares compounds with MC4R antag cAMP | hit rate 26% among 1,600;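 active means mean inhibition over triplicates above the low-control well mean plus 3 SD, set per campaign, cut at about 13% in these data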;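 further: signal is single emission at 671 nm which falls as cellular cAMP rises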
# MC4R cAMP antag – human MC4R cAMP antagonism confirmation; inhibition, % at 6.5 µM; hit rate 27% among 1,600; MC4R-expressing cells, MTII-stimulated cAMP, TR-FRET; shares compounds with MC4R antag cAMP; in the data active means inhibition above about 29%
# Numbers stand for hits; – = inactive; · = not tested or not shown. Most compounds without a hit are left out; they make up all but 3.4% or so of the library.
SMILES,TMEM16A inh,MIN6 prolif,m5-HT2A agonist,MC4R antag cAMP,MC4R barr agon,ANO1 activ,U2OS cAMP counter,MC4R cAMP antag
COC(=O)CSc1nnc(-c2ccc(S(=O)(=O)N3CCCC3)cc2)o1,–,–,–,34,–,–,14,–
Cc1ccc2nc(-c3cccc(Br)c3)c(Cc3cccc(Cl)c3)n2c1,·,·,–,·,·,·,·,·
CCCCOc1cccc(OCC(=O)Nc2nc3ccccc3[nH]2)c1,–,–,–,33,–,–,–,–
CCCCN(C(=O)c1ccc(-n2nc(C)cc2C)cc1)c1c(N)n(CCC)c(=O)[nH]c1=O,·,–,–,–,–,–,·,·
Cc1ccc(NS(=O)(=O)c2c(C)[nH]c(C)c2C(=O)N2CCCCC2)cc1Cl,–,–,–,–,–,–,·,·
CC(C)C[C@H](NC(=O)c1[nH]cnc1C(=O)Nc1ccc(CNC(=O)OC(C)(C)C)cc1)C(=O)OCc1ccccc1,–,–,–,61,–,–,18,37
CCOC(=O)CS(=O)(=O)c1nc(-c2ccc(F)cc2)cc(C(F)(F)F)n1,–,–,–,32,–,–,–,–
CCCCCC(=O)N1C[C@@H](O)[C@H](n2cc(COC(=O)c3ccccc3)nn2)C[C@@H]1c1ccc(Cl)cc1,·,·,–,–,–,·,·,·
CCC(C)NC(=O)C1CCC(=O)N1CCc1ccccc1 (centres undefined),–,–,–,–,–,–,·,·
CCCc1cc(C(=O)Nc2ccccc2SC)no1,–,–,–,–,–,–,·,·
O=C(/C=C/c1ccc(Br)cc1)NC(=O)c1ccccc1O,–,–,–,–,–,–,·,·
C=C1CC2(CC(c3ccccc3)OC(c3ccccc3)C2)OC1=O (centres undefined),·,·,–,34.3,–,–,20.7,46.2
CSCCC(c1nnnn1-c1c(C)cccc1C)N1CCN(C/C=C/c2ccccc2)CC1 (centres undefined),·,·,–,·,·,·,·,·
CCCCn1c(SCC(=O)NCc2ccco2)nc2ccccc2c1=O,–,–,–,–,–,–,·,·
O=C(Nc1nnc(-c2ccccc2)s1)c1cccc(S(=O)(=O)N2CCOCC2)c1,–,–,–,–,–,–,·,·
Cc1cc(SCc2ccc(Cl)c(Cl)c2)nc(=O)[nH]1,–,–,–,–,–,–,·,·
Cc1ccc2c(c1)CCCN2C(=O)c1ccncc1,–,–,–,29,–,–,–,–
S=c1[nH]nc(-c2cccc(Cl)c2)n1Cc1ccccc1,–,–,–,–,–,–,·,·
CCCCN(C(=O)C1CC(=O)N(CCc2ccc(OC)c(OC)c2)C1)c1c(N)n(CCCC)c(=O)[nH]c1=O (centres undefined),–,–,–,–,–,–,·,·
O=C(COC(=O)[C@H](Cc1ccccc1)NC(=O)c1cccs1)NC1CCCCC1,–,–,–,36.9,–,–,–,–
C[C@@H]1CN(Cc2nc(Cc3ccccc3F)no2)C[C@H](C)O1,–,–,–,33,–,–,–,–
CC(C)(C)c1ccc(C(=O)OC/C(O)=C(\C#N)c2nc3ccccc3s2)cc1,–,–,–,29,–,–,–,–
COC(=O)c1ccccc1C(=O)c1cccc2ccccc12,–,–,–,–,–,–,·,·
CC(CN)(NS(=O)(=O)c1ccccc1)c1ccccc1 (centres undefined),–,–,–,–,–,–,·,·
CC(=O)N1CCN(Cc2cc(=O)oc3ccccc23)CC1,·,·,–,·,·,·,·,·
Cc1ccc(S(=O)(=O)N(C)CC(=O)OCC(=O)N2CCN(c3ccccc3)CC2)cc1,–,–,–,33,–,–,20,–
Cn1c(=N)c(S(=O)(=O)c2ccc(F)cc2)cc2c(=O)n3ccccc3nc21,–,–,–,–,–,–,·,·
